Experimental data taken from ChEMBL document CHEMBL1142233, “Treatment of diabetes and atherosclerosis by inhibiting fatty-acid-binding protein aP2” (2007).
Calls of active or inactive are those of the source. The rule behind the calls is not given here.

Tests used:
Macrophage = test: Decrease in MCP1 production in mouse aP2+/+ macrophage cells after 24 hrs; type: functional, cell-based
In short: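 Immortalized mouse macrophage lines (aP2−/−R re-expressing aP2) kept 24 h in RPMI plus 5% LPDS with inhibitor 0–25 μM in DMSO. MCP-1 in supernatant measured by ELISA and expressed relative to inhibitor-free cells of each line. At least triplicate.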

THP-1 [1] = test: Reduction of IL6 expression in human THP1 cells expressing aP2 relative to control; type: functional, cell-based
Mus musculus [2] = test: Effect on insulin level in 5-week old apoE-/- C57BL/6J mouse fed on western diet and administered with 15 mg/kg/day, po drug at 12 week in 12-18 week late intervention study; type: functional
In short: (§1)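 Male Apoe−/− mice on western diet (21% fat, 0.21% cholesterol) from 4–5 weeks of age. Oral gavage for 6 weeks from age 5 or 12 weeks; vehicle 10% 1-methyl-2-pyrrolidone, 5% cremophor EL with ethanol in water. Blood taken after 6 h fast before and after treatment. Glucose by meter; insulin by ELISA; lipids and glycerol colorimetric.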

Mus musculus [3] = test: Inhibition of JNK1 activity in ob/ob mouse liver at 40 mg/kg/day, po relative to control; type: functional, organism-based
In short: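 Liver lysates (500–1,000 μg protein) from ob/ob mice gavaged at 40 mg kg⁻¹ d⁻¹ were immunoprecipitated with JNK1 antibody. The beads were incubated with 10 μCi ³²P-γATP, 10 μM ATP and 5 μg c-jun fusion protein in Hepes pH 7.4/MgCl₂ buffer at 30 °C for 20 min. The reaction was stopped with Laemmli buffer and quantified.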

THP-1 [4] = test: Reduction of Mcp1 expression in human THP1 cells expressing aP2 relative to control; type: functional, cell-based
Mus musculus [5] = test: Reduction of total liver triglyceride level in ob/ob mouse at 40 mg/kg/day, po; type: functional, organism-based
In short: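 Male ob/ob mice were gavaged with 40 mg kg⁻¹ d⁻¹ or vehicle for 6 weeks from 8 weeks of age, n = 6 per group. Total liver lipids were extracted by the Bligh–Dyer method and triglyceride content was determined.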

Mus musculus [6] = test: Effect on glycerol level in 5-week old apoE-/- C57BL/6J mouse fed on western diet and 15 mg/kg/day, po drug simultaneously in 5-11 week early intervention study; type: functional; in short: as §1
Mus musculus [7] = test: Suppression of clamp hepatic glucose production in ob/ob mouse at 40 mg/kg/day, po after 4 weeks by hyperinsulinemic-euglycaemic clamp studies; type: functional, organism-based
In short: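 Clamps were run in ob/ob mice after 4 weeks of oral gavage at 40 mg kg⁻¹ d⁻¹ (vehicle n = 7, treated n = 9), with jugular catheters placed 4 days earlier. Insulin was infused at 12.5 mU kg⁻¹ min⁻¹, 25% glucose at variable rates held basal glycaemia, and ³H-glucose ran at 0.1 μCi min⁻¹. Clamp hepatic glucose production = whole-body uptake minus glucose infusion rate.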

Mus musculus [8] = species: Mus musculus; test: Decrease in glucose level in wild type mouse fed on high fat diet after 4 weeks by glucose tolerance test relative to control; type: functional, organism-based
In short: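 Wild-type C57BL/6J mice on 60% fat diet from 4 weeks of age, gavaged with 40 mg kg⁻¹ d⁻¹ or vehicle for 4 weeks starting at 20 weeks of age. Glucose tolerance tested with 1.5 g kg⁻¹ intraperitoneal glucose after an overnight fast.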

[9] = Reduction of Mcp1 expression mouse aP2+/+ macrophage cells relative to control; type: functional, cell-based
In short: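 Mouse aP2⁺/⁺ and aP2-reconstituted aP2⁻/⁻ macrophage lines were grown in RPMI with FBS or 5% LPDS, with inhibitor in DMSO or vehicle. Mcp-1, Il1β, Il6 and Tnf mRNA were measured by SYBR Green qRT-PCR (annealing at 58 °C, 50 cycles), normalized to 18s rRNA and then to untreated cells. Mean ± s.e.m.; at least triplicate.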

Mus musculus [10] = test: Attenuation of fatty infiltration of liver in ob/ob mouse at 40 mg/kg/day, po; type: functional, organism-based
In short: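 Male ob/ob mice given daily oral gavage for 6 weeks starting at 8 weeks of age. Liver sections stained with haematoxylin and eosin; n = 6 per group.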

Mus musculus [11] = test: Effect on glycerol level in ob/ob mouse at 40 mg/kg/day, po after 6 weeks relative to control; type: functional
In short: (§2)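 Male ob/ob mice given oral gavage daily for 6 weeks from 8 weeks old, n = 6 per group. Blood taken after 6 h fast before and after treatment; fed glucose taken at week 2. Glucose by meter on 3 μl whole blood, insulin by ultrasensitive ELISA, cholesterol, FFA and glycerol by colorimetric microplate assays.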

Mus musculus [12] = test: Decrease in triglyceride level in ob/ob mouse at 40 mg/kg/day, po after 6 weeks relative to control; type: functional
Mus musculus [13] = test: Decrease in Mcp1 expression in ob/ob mouse adipose tissue at 40 mg/kg/day, po; type: functional, organism-based
Mus musculus [14] = test: Increase in glucose metabolism in ob/ob mouse at 40 mg/kg/day, po after 4 weeks by glucose tolerance test; type: functional, organism-based
In short: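 Male ob/ob mice after 4 weeks of daily 40 mg kg⁻¹ oral gavage (started at 8 weeks), n = 6 per group. Glucose tolerance tested with 0.5 g kg⁻¹ intraperitoneal glucose after an overnight fast.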

Mus musculus [15] = test: Decrease in blood glucose level in fasted ob/ob mouse at 40 mg/kg/day, po after 6 weeks; type: functional, organism-based; in short: as §2
Mus musculus [16] = test: Increase in free fatty acid level in ob/ob mouse at 40 mg/kg/day, po after 6 weeks relative to control; type: functional; in short: as §2
THP-1 [17] = test: Increase in ABCA1 protein level in human THP1 cells at 25 uM relative to control; type: functional, cell-based
Mus musculus [18] = test: Effect on adiponectin level in 5-week old apoE-/- C57BL/6J mouse fed on western diet and administered with 15 mg/kg/day, po drug at 12 week in 12-18 week late intervention study; type: functional; in short: as §1
Mus musculus [19] = test: Decrease in TNF expression in ob/ob mouse adipose tissue at 40 mg/kg/day, po; type: functional, organism-based
Mus musculus [20] = species: Mus musculus; test: Decrease in fatty acid uptake in wild type mouse aP2+/+ mal1+/+ preadipocytes after 24 hrs; type: functional
In short: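 Immortalized mouse pre-adipocytes differentiated with dexamethasone, IBMX, rosiglitazone and insulin, then insulin alone. Cells incubated 24 h in DMEM with 2% FBS plus inhibitor, then moved to DMEM with 2% BSA and given ³H-stearate at 37 °C for 30 min. Lysate counted by scintillation; values normalized to protein and expressed as % of untreated.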

Mus musculus [21] = test: Effect on body weight in 5-week old apoE-/- C57BL/6J mouse fed on western diet and administered with 15 mg/kg/day, po drug at 12 week in 12-18 week late intervention study; type: functional
Mus musculus [22] = test: Decrease in blood glucose level in fed ob/ob mouse at 40 mg/kg/day, po after 2 weeks; type: functional, organism-based; in short: as §2
Mus musculus [23] = test: Increase in insulin sensitivity in ob/ob mouse at 40 mg/kg/day, po after 5 weeks by insulin tolerance test; type: functional, organism-based
In short: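 Male ob/ob mice, from 8 weeks of age, got 40 mg kg⁻¹ d⁻¹ of the inhibitor or vehicle by oral gavage for 6 weeks. After 5 weeks of treatment and a 6 h fast, insulin was given intraperitoneally (2 IU kg⁻¹). Blood glucose was read with a glucose meter on 3 μl whole blood. Vehicle and treated groups had n = 6 each.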

CCc1c(-c2ccccc2)c(-c2ccccc2)nn1-c1ccccc1-c1cccc(OCC(=O)O)c1
Activity (Macrophage): Active | Activity (THP-1 [1]): Active | Activity (Mus musculus [2]): 2.19 ng/mL | Activity (Mus musculus [3]): Active | Activity (THP-1 [4]): Active | Activity (Mus musculus [5]): Active | Activity (Mus musculus [6]): 2.31 mM | Activity (Mus musculus [7]): Active | Activity (Mus musculus [8]): Active | Activity [9]: Active | Activity (Mus musculus [10]): Active | Activity (Mus musculus [11]): 0.56 mM | Activity (Mus musculus [12]): 58 mg/dL | Activity (Mus musculus [13]): Active | Activity (Mus musculus [14]): Active | Activity (Mus musculus [15]): Active | Activity (Mus musculus [16]): 0.9 mM | Activity (THP-1 [17]): Active | Activity (Mus musculus [18]): 5.78 µg/mL | Activity (Mus musculus [19]): Active | Activity (Mus musculus [20]): Dose-dependent effect | Activity (Mus musculus [21]): 37 g | Activity (Mus musculus [22]): Active | Activity (Mus musculus [23]): Active
